Measured values from ChEMBL document CHEMBL4311941, “Development of Multifunctional Histone Deacetylase 6 Degraders with Potent Antimyeloma Activity” (J Med Chem, 2019).
Calls of active or inactive are those of the source. The rule behind the calls is not given here.

What was measured:
[1] = target: T1, Protein cereblon/Protein deacetylase HDAC6 (Homo sapiens, UniProt Q9UBN7+Q96SW2); test: Protac activity at CRBN/HDAC6 in human MM1S cells assessed as HDAC6 degradation at 10 to 100 nM measured after 6 hrs by Western blot analysis; assay type: cell-based
Target sequence in this assay (Q96SW2 whole entry, looked up): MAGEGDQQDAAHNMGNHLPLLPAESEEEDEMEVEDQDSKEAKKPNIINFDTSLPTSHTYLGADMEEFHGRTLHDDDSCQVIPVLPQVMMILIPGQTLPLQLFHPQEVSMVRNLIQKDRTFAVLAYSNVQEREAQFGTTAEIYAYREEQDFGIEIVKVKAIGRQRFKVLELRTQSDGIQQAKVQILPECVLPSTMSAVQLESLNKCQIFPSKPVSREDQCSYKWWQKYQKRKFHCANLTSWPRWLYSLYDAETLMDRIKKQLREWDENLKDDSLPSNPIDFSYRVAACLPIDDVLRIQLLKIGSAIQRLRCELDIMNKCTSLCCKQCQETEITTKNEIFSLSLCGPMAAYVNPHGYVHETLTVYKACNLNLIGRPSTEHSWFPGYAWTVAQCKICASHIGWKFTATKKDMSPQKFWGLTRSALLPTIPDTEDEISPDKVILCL
Target sequence in this assay (Q9UBN7 whole entry, looked up): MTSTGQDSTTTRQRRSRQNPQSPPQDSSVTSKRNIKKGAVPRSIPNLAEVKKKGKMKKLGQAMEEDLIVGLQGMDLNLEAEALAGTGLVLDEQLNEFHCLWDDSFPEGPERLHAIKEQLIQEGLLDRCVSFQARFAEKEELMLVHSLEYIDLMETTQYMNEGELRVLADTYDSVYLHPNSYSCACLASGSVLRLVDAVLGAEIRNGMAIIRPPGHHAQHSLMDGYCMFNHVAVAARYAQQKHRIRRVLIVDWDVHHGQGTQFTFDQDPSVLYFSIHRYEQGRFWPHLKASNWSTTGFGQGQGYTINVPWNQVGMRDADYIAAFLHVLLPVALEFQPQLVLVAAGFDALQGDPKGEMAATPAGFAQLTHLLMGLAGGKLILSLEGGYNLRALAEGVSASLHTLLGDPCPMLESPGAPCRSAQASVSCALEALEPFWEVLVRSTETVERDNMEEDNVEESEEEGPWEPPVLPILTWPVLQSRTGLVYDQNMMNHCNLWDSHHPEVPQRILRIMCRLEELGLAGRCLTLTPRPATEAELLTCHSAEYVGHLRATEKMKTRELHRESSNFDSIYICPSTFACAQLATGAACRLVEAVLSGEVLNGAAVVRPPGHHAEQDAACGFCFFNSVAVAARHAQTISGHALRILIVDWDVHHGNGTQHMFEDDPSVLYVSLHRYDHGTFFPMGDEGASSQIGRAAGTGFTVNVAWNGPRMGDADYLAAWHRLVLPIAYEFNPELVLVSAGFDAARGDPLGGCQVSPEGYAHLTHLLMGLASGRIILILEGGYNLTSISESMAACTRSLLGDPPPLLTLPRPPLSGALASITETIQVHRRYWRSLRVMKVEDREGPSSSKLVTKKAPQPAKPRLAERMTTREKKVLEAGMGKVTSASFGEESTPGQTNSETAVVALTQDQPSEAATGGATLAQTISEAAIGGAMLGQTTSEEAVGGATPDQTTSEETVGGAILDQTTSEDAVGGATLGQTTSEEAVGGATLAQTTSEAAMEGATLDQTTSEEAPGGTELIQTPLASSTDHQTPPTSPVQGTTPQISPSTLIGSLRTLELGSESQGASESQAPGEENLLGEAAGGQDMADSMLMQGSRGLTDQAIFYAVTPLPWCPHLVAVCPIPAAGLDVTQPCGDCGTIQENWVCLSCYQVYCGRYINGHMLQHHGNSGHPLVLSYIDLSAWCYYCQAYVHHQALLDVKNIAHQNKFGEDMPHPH

[2] = target: T1, Protein cereblon/Protein deacetylase HDAC6; test: Protac activity at CRBN/HDAC6 in human MM1S cells assessed as HDAC6 degradation measured after 6 hrs by ELISA; assay type: cell-based
Outline: (§1)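 In-cell ELISA: MM1S cells (5 × 10^4 per well) seeded overnight, treated 6 h (dosed as 5× medium; 0.1 nM–1 μM or 10/100 nM). Fixed in 8% formaldehyde/TBS, permeabilized with 0.1% Triton X, peroxidase quenched with 1% H2O2, blocked in 5% BSA. Anti-HDAC6 rabbit mAb (1:1000, 2 h) then HRP secondary; TMB read as OD450 − OD570. Background wells lacked primary antibody. Signal normalized to Janus Green and to DMSO wells, n = 3. DC50/Dmax from three-parameter fit.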
Target sequence in this assay (Q9UBN7 whole entry): as the sequence (Q9UBN7 whole entry, looked up) above
Target sequence in this assay (Q96SW2 whole entry): as the sequence (Q96SW2 whole entry, looked up) above

MM1.S [3] = test: Antiproliferative activity against human MM1S cells assessed as reduction in cell viability at 1 uM measured after 72 hrs by resazurin dye based assay; assay type: functional
[4] = target: T1, Protein cereblon/Protein deacetylase HDAC6; test: Protac activity at CRBN/HDAC6 in human MM1S cells assessed as HDAC6 degradation measured after 6 hrs by ELISA relative to control; assay type: cell-based; outline: as §1
Target sequence in this assay (Q96SW2 whole entry, looked up): as above
Target sequence in this assay (Q9UBN7 whole entry, looked up): as the sequence (Q9UBN7 whole entry, looked up) above

[5] = target: T1, Protein cereblon/Protein deacetylase HDAC6; test: Protac activity at CRBN/HDAC6 in human HepG2 cells assessed as HDAC6 degradation up to 1 uM incubated for 6 hrs by Western blot analysis; assay type: cell-based
Target sequence in this assay (Q96SW2 whole entry, looked up): as the sequence (Q96SW2 whole entry, looked up) above
Target sequence in this assay (Q9UBN7 whole entry, looked up): as the sequence (Q9UBN7 whole entry, looked up) above

[6] = target: T1, Protein cereblon/Protein deacetylase HDAC6; test: Protac activity at CRBN/HDAC6 in human MM1S cells assessed as HDAC6 degradation at 100 nM measured after 6 hrs by Western blot analysis; assay type: cell-based
Target sequence in this assay (Q96SW2 whole entry, looked up): as the sequence (Q96SW2 whole entry, looked up) above
Target sequence in this assay (Q9UBN7 whole entry, looked up): as the sequence (Q9UBN7 whole entry, looked up) above

MM1.S [7] = test: Antiproliferative activity against human MM1S cells assessed as reduction in cell viability measured after 72 hrs by resazurin dye based assay; assay type: functional
Outline: (§2)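 MM1S cells seeded at 1 × 10^4 per well, left overnight, then given compound or DMSO vehicle (added as 5× dosing medium) for 72 h at 37 °C, 5% CO2. Resazurin added (10× solution, 1 mg/mL), then incubated overnight at 37 °C. OD read at 570 and 600 nm. Viability is relative to vehicle, n = 3. Curves fitted as [inhibitor] vs response (three parameters); test range 0.3 nM–3 μM.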

MM1.S [8] = test: Antiproliferative activity against human MM1S cells assessed as reduction in cell viability measured after 72 hrs by resazurin dye based assay relative to control; assay type: functional; outline: as §2

Row | Compound | Activity [1] | Activity (MM1.S [3]) | also measured
1 | CCCCN(Cc1ccc(C(=O)NO)cc1)C(=O)Nc1ccc(OCCCCCn2cc(CNc3ccc4c(c3)C(=O)N(C3CCC(=O)NC3=O)C4=O)nn2)cc1 (configuration not stated) | Active |  | 
2 | O=C(CCCCCCC(=O)N/N=C/c1ccc(OCCOCCOCCn2cc(CNc3cccc4c3C(=O)N(C3CCC(=O)NC3=O)C4=O)nn2)cc1)NO (configuration not stated) | Active | Active | DC50 [2]: 9.12 nM; %max [4]: 84.1%
3 | CCCCN(Cc1ccc(C(=O)NO)cc1)C(=O)Nc1ccc(OCCn2cc(CCCNc3cccc4c3C(=O)N(C3CCC(=O)NC3=O)C4=O)nn2)cc1 (configuration not stated) | Active |  | DC50 [2]: 2.54 nM; %max [4]: 86.3%
4 | CCCCN(Cc1ccc(C(=O)NO)cc1)C(=O)Nc1ccccc1 |  | inactive | 
5 | CCCCN(Cc1ccc(C(=O)NO)cc1)C(=O)Nc1ccc(OCCCCn2cc(CNc3ccc4c(c3)C(=O)N(C3CCC(=O)NC3=O)C4=O)nn2)cc1 (configuration not stated) | Active |  | Activity [5]: Active
6 | CCCCN(Cc1ccc(C(=O)NO)cc1)C(=O)Nc1ccc(OCCCCCn2cc(CNc3cccc4c3C(=O)N(C3CCC(=O)N(C)C3=O)C4=O)nn2)cc1 (configuration not stated) |  | inactive | Activity [6]: inactive
7 | Nc1cccc2c1C(=O)N(C1CCC(=O)NC1=O)C2=O (configuration not stated) |  | Active | 
8 | CCCCN(Cc1ccc(C(=O)NO)cc1)C(=O)Nc1ccc(OCCn2cc(CNc3cccc4c3C(=O)N(C3CCC(=O)NC3=O)C4=O)nn2)cc1 (configuration not stated) |  |  | DC50 [2]: 3.41 nM; %max [4]: 88%
9 | CCCCN(Cc1ccc(C(=O)OC)cc1)C(=O)Nc1ccc(OCCCCCn2cc(CNc3cccc4c3C(=O)N(C3CCC(=O)NC3=O)C4=O)nn2)cc1 (configuration not stated) |  | Active | EC50 (MM1.S [7]): 17.7 nM; Imax (MM1.S [8]): 44%; Activity [6]: inactive
10 | CCCCN(Cc1ccc(C(=O)NO)cc1)C(=O)Nc1ccc(OCCCn2cc(CCCNc3ccc4c(c3)C(=O)N(C3CCC(=O)NC3=O)C4=O)nn2)cc1 (configuration not stated) | Active |  | 
11 | CCCCN(Cc1ccc(C(=O)NO)cc1)C(=O)Nc1ccc(OCCCCn2cc(CCNc3cccc4c3C(=O)N(C3CCC(=O)NC3=O)C4=O)nn2)cc1 (configuration not stated) | Active |  | 
